The results in this text go back to ChEMBL document CHEMBL1649309, “Foreign travel is a major risk factor for colonization with Escherichia coli producing CTX-M-type extended-spectrum beta-lactamases: a prospective study with Swedish volunteers” (Antimicrob Agents Chemother, 2010).

Activity calls are given as the source filed them. No cut-off for these calls is given here.

The subject of the first test is Escherichia coli. The test can be described thus: Antimicrobial activity against ESBL producing Escherichia coli assessed as susceptible isolates by Etest. The format is functional, organism-based. The gist of the method: (§1)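 24 ESBL-producing E. coli strains acquired during travel, isolated from post-travel rectal swabs of Swedish travellers. Swabs were enriched in LB broth with cefotaxime 2.5 μg/ml, then plated on MacConkey agar with cefotaxime and ceftazidime discs, overnight at 35°C in room air. ESBL production was confirmed by disc-diffusion synergy test and CTX-M by PCR. Susceptibility was measured by Etest and interpreted per EUCAST guidelines.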
Turning to `CC1(C)S[C@@H]2[C@H](/N=C/N3CCCCCC3)C(=O)N2[C@H]1C(=O)O`, the result was Active.
Same read-out and setting: for `O=C(O)c1cn(C2CC2)c2cc(N3CCNCC3)c(F)cc2c1=O` the value was “Active”; for `C[C@@H](O)[C@H]1C(=O)N2C(C(=O)O)=C(S[C@@H]3CN[C@H](C(=O)N(C)C)C3)[C@H](C)[C@H]12`, “Active”.
As for `O=C1CN(/N=C/c2ccc([N+](=O)[O-])o2)C(=O)N1`, the outcome was Active.
Take `C[C@@H](O)[C@H]1C(=O)N2C(C(=O)O)=C(S[C@@H]3CN[C@H](C(=O)Nc4cccc(C(=O)O)c4)C3)[C@H](C)[C@H]12`: the result was Active.
On the same count and under the same terms, for `C[C@@H](O)[C@H]1C(=O)N2C(C(=O)O)=C(SCCNC=N)C[C@H]12` the value was “Active”.

The test system of another test is Escherichia coli. The test can be described thus: Antimicrobial activity against ESBL producing Escherichia coli assessed as susceptible isolates by Etest in presence of beta-lactamase inhibitor Tazobactam. It counts as functional, organism-based. In outline:
as §1
Consider `CCN1CCN(C(=O)N[C@@H](C(=O)N[C@@H]2C(=O)N3[C@@H]2SC(C)(C)[C@@H]3C(=O)O)c2ccccc2)C(=O)C1=O`, for which the result was Active.

Another test deals with Escherichia coli. Nature of the test: Antimicrobial activity against ESBL producing Escherichia coli assessed as resistant isolates by Etest. It counts as functional, organism-based. In outline:
as §1
On to `NC[C@H]1O[C@H](O[C@H]2[C@H](O)[C@@H](O[C@H]3O[C@H](CO)[C@@H](O)[C@H](N)[C@H]3O)[C@H](N)C[C@@H]2N)[C@H](N)C[C@@H]1O`, for which the outcome was inactive.
Same read-out and setting: under `C[C@@H]1O[C@@H]1P(=O)(O)O` stands “inactive”.
As for GENTAMICIN, the outcome was inactive.
